Most compounds without a hit are left out; they make up all but 4.2% or so of the library.
Insulin prom up: MIN6 insulin promoter up-regulation. AID 1625. MIN6 insulin promoter-GFP reporter, high-content imaging; hits give high values. z-score at 5 µM. hit rate 0.3% among 190,000;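 active = z-score above 3 at 5 µM with at least 500 cells counted in the well; inconclusive = wells under 500 cells, flagged as cytotoxic or low count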
Rad51 HR inh: Rad51 (human) homologous recombination inhibition; Q06609; hRad51 DNA strand exchange, fluorescence dequenching; AID 1385; inhibition, % at 10 µM; hit rate 0.085% among 200,000;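 active = inhibition above 40% at the single screening dose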;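 note: 0% = DMSO control wells and 100% = blanks with heterologous ssDNA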
Target sequence (Q06609 whole entry, looked up): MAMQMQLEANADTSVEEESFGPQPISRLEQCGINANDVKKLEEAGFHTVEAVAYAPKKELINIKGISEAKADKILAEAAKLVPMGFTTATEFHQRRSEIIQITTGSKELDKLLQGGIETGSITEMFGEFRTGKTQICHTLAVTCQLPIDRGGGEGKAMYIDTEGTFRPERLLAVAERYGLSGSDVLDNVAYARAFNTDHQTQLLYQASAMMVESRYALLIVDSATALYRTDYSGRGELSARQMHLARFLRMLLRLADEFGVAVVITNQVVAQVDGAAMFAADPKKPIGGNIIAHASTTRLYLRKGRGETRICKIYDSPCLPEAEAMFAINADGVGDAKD
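Material: human Rad51–ssDNA filaments; Probe or stimulus: labelled 47-mer dsDNA for strand exchange; Doses: single 10 µM dose; Incubation: 37 °C 15-min filament assembly, 30-min compound preincubation, 15-min exchange; Technique: FRET fluorescence dequenching, excitation 485 nm, emission 520 nm; Measure: Fluorescence-based percent inhibition, control- and blank-normalised; Benchmarks: plate control and blank wells.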
Autophagy mod: modulators of autophagy; MEF GFP-LC3 puncta imaging; test concentration mostly 10 µM; calls only at 10 µM (by protocol); hit rate 0.98% among 190,000;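 active = percentage of spot-positive cells more than 3 SD above its plate mean, without a fluorescence outlier flag or 80% toxicity; inconclusive = no clear call, values can overlap the other calls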;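 note: spot-positive cell cutoff set from DMSO-treated cells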
SKKanGAS inh: inhibitors of SKKanGAS S. pyogenes growth in kanamycin (SK-promoter or general growth effect); BacTiter-Glo, 6 h; inhibition, % at 7.5 µM; hit rate 1.3% among 300,000;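 active = mean replicate score, as percent of positive control median, at least 50; inconclusive = mean below 50 but one replicate at or above 50; inactive = mean and every replicate below 50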;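 note: strain carries kanamycin resistance gene driven by streptokinase promoter and grows in 40 µg/ml kanamycin; loss of luminescence reflects streptokinase promoter inhibition or plain growth inhibition; 0% = median of DMSO wells and 100% = positive control at its reference dose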
WT yeast gro inh: growth inhibition of WT yeast, mitochondrial fusion screen. AID 1362. inhibition, % at 10 µM. mitochondrial fusion phenotypic screen, WT strain. hit rate 2.1% among 190,000; in the data active = inhibition above about 58%; tested in S. cerevisiae
KCC2 mod: modulates chloride dependent transport by human KCC2; Q9H2X9; KCC2 cells, thallium flux FluoZin-2 fluorescence; B-score of Tl+ flux slope (higher = more flux/activation; lower = inhibition) at 10 µM; hit rate 2.2% among 190,000; AID 1456;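 active = thallium flux slope and its plate-corrected score both differing from the plate sample mean at a set confidence after two filtering rounds, in either direction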;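 note: slope of fluorescence scaled to starting intensity during 10 to 20 s after thallium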
The depositor's hits bear a star; i = inactive; ? = inconclusive; / = not tested or not shown; + = active, no number.

SMILES	Insulin prom up	Rad51 HR inh	Autophagy mod	SKKanGAS inh	WT yeast gro inh	KCC2 mod
O=C(N/N=C/c1ccc([N+](=O)[O-])s1)c1ccccc1Br	-0.61	2.9	i	9.1	7.2	0.896
COC(=O)[C@@]12CCCCN1[C@H](c1ccc(-c3cccc(Cl)c3)c(OC)c1)[C@H]1C(=O)N(C)C(=O)[C@H]12	/	/	/	11.7	/	/
O=C(CN1c2ccccc2Sc2ccccc21)NNC(=O)Nc1ccc(Cl)c(Cl)c1	0.02	-8.1	/	57.5*	/	0.0362
O=C(CCS(=O)(=O)c1ccc(Br)cc1)N1CCCCCC1	/	/	/	-1.0	/	/
OC(COCCOc1ccc(Br)cc1)CN1CCN(Cc2ccccc2)CC1 (centres undefined)	-0.37	/	i	0.3	44.5	-0.839
COc1ccc(-c2nc(-c3ccccn3)no2)cc1	0.47	-0.7	i	/	64.4*	0.353
CCc1ccc(/C(C)=N/NC(=O)CNC(=O)/C=C/c2ccco2)cc1	/	/	/	-0.9	/	/
COc1ccc(/C=C/C(=O)NC(=S)Nc2cc3oc4ccccc4c3cc2OC)cc1	0.08	-2.1	i	-3.3	-15.8	-0.441
NC(=O)[C@@H]1CCCN1Cc1nc(Cc2ccccc2Cl)no1	-0.13	14.9	i	-5.8	2.0	/
O=C(NC(=S)Nc1cccc(C(F)(F)F)c1)c1csnn1	-0.39	1.2	i	5.9	39.0	59.5*
CCCC[n+]1ccn(C2=C([O-])c3ccccc3C(=O)/C2=N\S(=O)(=O)c2ccccc2)c1	-0.05	0.3	i	59.0*	-23.1	-1.96
CC(=O)CSc1nc2ccccc2s1	0.06	-3.9	i	1.6	10.2	1.31
COc1ccccc1CCC(=O)N1CCN(S(=O)(=O)c2cccc(F)c2)CC1	/	/	/	-9.8	/	/
O=C(Nc1ccc(Cl)cc1)NC1CCCC1Cc1ccco1 (centres undefined)	0.01	-2.6	i	21.6	-52.6	-2.01
N#CCC(=O)Nc1ccc(C(=O)N2CCN(c3ccccn3)CC2)cc1	/	/	/	0.8	/	/
COC1=CCC2([N+](=O)[O-])CN(CCO)CC1([N+](=O)[O-])C2 (centres undefined)	3.03*	-0.4	i	5.2	-7.6	1.04
Clc1cccc(/C(Cc2nc3ccccc3[nH]2)=N\Nc2ccccc2)c1	-1.06	1.0	i	92.7*	67.7	0.0412
c1csc(CNc2nc(-c3cccs3)nc3ccccc23)c1	-0.49	24.8	i	5.6	79.0*	0.131
CCN1CCCC1CNc1ncnc2c1[nH]c1ccc(Cl)cc12 (centres undefined)	-2.31	-10.9	+	-5.2	-5.0	0.0396
Cc1oc(-c2cccc3ccccc23)nc1CN1CCN(c2ncnc3ccccc23)CC1	-0.47	9.3	i	5.0	62.7*	0.023
O=C(Nc1ccccc1)c1nnsc1S(=O)c1ccc(Cl)cc1 (centres undefined)	-0.28	/	i	73.0*	6.3	1.3
FC(F)Sc1ccc(NC(=S)NCc2ccccc2)cc1	-0.59	0.0	i	-10.8	59.8*	-1.81
COc1ccc(O)c(/C=N/NC(=S)NCCc2ccccc2)c1	/	/	/	1.1	/	/
COc1ccccc1CN1CC(C(=O)NCc2ncccc2C)CCC1=O (centres undefined)	/	/	/	51.2*	/	/
COc1cc(NC(=O)c2ccc(C(C)(C)C)cc2)c(OC)cc1NC(=O)CN1CCCCC1	-0.09	-0.5	i	5.7	69.7*	1.29
SMILES	Insulin prom up	Rad51 HR inh	Autophagy mod	SKKanGAS inh	WT yeast gro inh	KCC2 mod
COc1cc2c(cc1NC(=O)COC(=O)[C@@H](NS(=O)(=O)c1cccc(Cl)c1)C(C)C)oc1ccccc12	/	9.5	i	34.5	13.8	-0.053
COC(=O)c1sc(N2C(=O)C(O)=C(C(=O)c3ccc(C)o3)C2c2ccc([N+](=O)[O-])cc2)nc1C (centres undefined)	/	/	/	63.2*	/	/
CC1CC(OC(=O)CN2CCCCC2)CC(C)(C)C1 (centres undefined)	0.12	-1.1	/	4.1	/	0.649
Cc1cc(N2CCOCC2)n2nc(-c3cccc(F)c3)cc2n1	1.09	2.2	i	-1.2	-5.8	-0.742
CN1CCN(C(=O)Nc2ccc3c(c2)N(C)C(=O)c2ccccc2S3)CC1	-0.04	5.2	i	6.7	0.2	-0.016
Nc1nc2ccc(NC(=O)c3ccco3)cc2s1	/	/	/	3.0	/	/
CCc1ccccc1NC(=S)N(Cc1ccco1)C(C)c1cccs1 (centres undefined)	0.09	-8.2	i	1.8	76.2*	0.521
CCN(CC)c1ccc2cc(S(=O)(=O)c3ccc(Cl)cc3)c(=O)oc2c1	6.96*	-4.2	i	5.2	-4.2	i
O=C(Cc1ccccc1)c1c[nH]c(C(=O)NCCCN2CCOCC2)c1	0.35	-6.0	i	-4.7	-11.0	-2.5
O=[N+]([O-])c1cc(Cl)cc(/C=N/NC(=S)Nc2ccc(S(=O)(=O)N3CCOCC3)cc2)c1O	-0.83	9.0	/	93.8*	/	-2.69
Cn1ncc2c(Nc3ccc(Br)cc3)nc(Nc3ccc(Br)cc3)nc21	-1.12	-25.8	/	106.0*	/	-0.359
Cc1cc(C)c[n+](-c2nc3ccccc3nc2[N-]S(=O)(=O)c2ccc(Br)s2)c1	0.12	-39.1	+	2.9	-6.5	-0.17
COc1ccc(CCC(=O)O)cc1OC	0.33	/	/	-2.2	/	0.0178
CC(C)(O)C(=O)NNC(=S)Nc1ccc(F)c(Cl)c1	-0.84	-25.6	i	-8.1	9.0	i
S=C(c1ccc(-c2cccc(Cl)c2)o1)N1CCOCC1	0.47	-3.2	i	-11.7	5.5	-0.267
COc1ccc(CCC(=O)O)c(O)c1	0.33	0.2	/	3.1	/	0.464
O=C1S/C(=C\c2ccc(O)c([N+](=O)[O-])c2)C(=O)N1c1ccccc1Cl	-0.49	/	i	-3.3	79.6*	-3.46*
COc1cc(CNn2cn[nH]c2=S)cc(Br)c1OCc1ccccc1F	-1.2	9.2	i	13.5	72.3*	-0.381
CCCCCC(=O)N1CCCCC1	-0.3	-31.1	/	2.8	/	1.35
O=C(O)CC(=O)Nc1cc(Cl)ccc1O	/	1.1	i	4.9	-8.9	/
COCCNC(=O)CN(C(=O)c1ccc(N2CCCC2)nc1)c1ccccc1	-0.09	0.0	+	0.7	17.4	-2.74
CC(=O)Nc1ccc(NC(=O)C(C)OC(=O)c2ccc(C)s2)cc1 (centres undefined)	0.12	26.3	i	-2.6	0.3	0.708
CC1CCN(C(=O)CNS(=O)(=O)c2ccc(Br)s2)CC1	3.37*	4.2	i	8.5	11.8	/
OCC[C@@H]1C[C@H](O)[C@@H](O)[C@]2(CCc3ccccc3CO2)O1	/	/	/	6.2	/	/
C=CCn1c(SCc2c(C)noc2C)nc2sc3c(c2c1=O)CCCCC3	-4.19	0.7	i	54.3*	8.4	0.207
CCCCNC(=S)N/N=C/C1=CCC2CC1C2(C)C (centres undefined)	-0.85	2.0	i	-1.1	69.8*	2.7

Bioassay records as filed in PubChem.
